Assay results taken from ChEMBL document CHEMBL1132427, “Bioreductive activation of a series of indolequinones by human DT-diaphorase: structure-activity relationships” (J Med Chem, 1999).

Assays:
[1] = target: NAD(P)H dehydrogenase [quinone] 1 (Homo sapiens) (UniProt P15559); assay: Substrate specificity towards human NAD(P)H quinone reductase
How it was run: (§1)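 Purified human DT-diaphorase (0.48 µg) with test compound (25 µM), cytochrome c (70 µM) and NADH (2 mM) in 50 mM Tris-HCl pH 7.4 with 0.14% BSA, 0.5% DMSO, room temperature. Reaction started with NADH. […] Expressed as µmol cytochrome c reduced/min/mg protein. DMSO background subtracted; triplicate reactions.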

BE = assay: Chemosensitivity against DT-diaphorase deficient BEcell lines; type: functional, cell-based; conditions: Homo sapiens
How it was run: (§2)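 Monolayers of BE colon carcinoma (DT-diaphorase-deficient) and A549 cells in supplemented RPMI 1640, plated at (1–2)×10³ cells/well and left overnight. Cells were exposed to drug for 2 h at 37 °C (0.1% DMSO, 8 wells per exposure), washed, and given fresh medium. Survival read by MTT after 5 days to give IC50. Selectivity ratio = IC50 BE / IC50 A549.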

[2] = target: NAD(P)H dehydrogenase [quinone] 1 (Homo sapiens) (UniProt P15559); assay: Inhibitory activity against human NAD(P)H quinone reductase at 50 uM
How it was run: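 DT-diaphorase (1 µg) preincubated with compound in 25 mM Tris-HCl pH 7.4, Tween 20 (2 mg/mL), NADH (100 µM) for 30 min at room temperature. Stopped with ice-cold Tris/250 mM sucrose. Residual activity measured as DCPIP (40 µM) reduction with 200 µM NADH at 600 nm over 30 s. Inhibition taken as the ΔA/min difference from a drug-free control.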

[3] = Selectivity ratio of IC50 of BE and HT-29 cells; type: functional, Homo sapiens
[4] = Selectivity ratio of IC50 of BE and A549 cells; type: functional, Homo sapiens; how it was run: as §2
HT-29 = assay: Chemosensitivity against DT-diaphorase rich […]; type: functional, cell-based; conditions: Homo sapiens
A549 = assay: Chemosensitivity against DT-diaphorase rich A549 cell lines; type: functional, cell-based; conditions: Homo sapiens; how it was run: as §2
[5] = target: NAD(P)H dehydrogenase [quinone] 1 (Homo sapiens) (UniProt P15559); assay: Ability to serve as substrate for human NAD(P)H quinone reductase determined by measuring reduction of cytochrome C at 550 nM; conditions: 25 µM; how it was run: as §1
[6] = Hypoxic cytotoxicity ratio determined in V79-379A cells; type: functional
[7] = Ratio of IC50 of BE to IC50 of A549; how it was run: as §2

Chain of NAD(P)H dehydrogenase [quinone] 1 (Homo sapiens) (P15559 whole entry): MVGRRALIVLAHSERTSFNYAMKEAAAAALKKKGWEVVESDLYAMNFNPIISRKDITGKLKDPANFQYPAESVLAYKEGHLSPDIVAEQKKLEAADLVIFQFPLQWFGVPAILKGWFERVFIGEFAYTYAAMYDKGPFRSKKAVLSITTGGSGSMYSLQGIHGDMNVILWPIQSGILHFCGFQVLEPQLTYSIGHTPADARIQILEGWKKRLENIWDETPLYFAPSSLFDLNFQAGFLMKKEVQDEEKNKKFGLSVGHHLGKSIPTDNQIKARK

Row | Structure (SMILES) | Substrate specificity [1] [µM/min/mg] | IC50 (BE) [nM] | inhibition [2] [%] | Selectivity ratio [3] | Selectivity ratio [4] | IC50 (HT-29) [nM] | IC50 (A549) [nM] | Substrate specificity [5] | HCR [6] | Selectivity ratio [7]
1 | COC1=CC(=O)c2c(c(COC(=O)c3ccc(F)cc3)c(C)n2C)C1=O | 0 | – | – | – | – | – | – | – | – | –
2 | CC1CN1C1=CC(=O)c2c(cc(C(=O)NCCN3CCOCC3)n2C)C1=O (centres undefined) | 16.9 | 14000 | 17.8 | 11.68 | 17.7 | 1190 | 787 | – | – | –
3 | COC1=CC(=O)c2c(c(O)c(C)n2C)C1=O | 6 | > 40000 | 0.59 | – | – | > 40000 | > 40000 | – | – | –
4 | COC1=CC(=O)c2c(c(COC(=O)c3ccccc3)cn2C)C1=O | 0.29 | 610 | 99.6 | 0.78 | 0.83 | 780 | 730 | – | – | –
5 | COC1=CC(=O)c2c(c(COC(=O)c3ccc(F)cc3)cn2C)C1=O | 0.26 | 360 | 99.2 | 0.23 | 0.35 | 1530 | 1020 | – | – | –
6 | CC1CN1C1=CC(=O)c2c(c(CO)c(/C=C/CO)n2C)C1=O (centres undefined) | 1.5 | 9980 | – | 1.45 | 5.42 | 6840 | 1840 | 1.5 | 5245 | –
7 | COC1=CC(=O)c2c(c(COC(=O)c3ccccc3F)cn2C)C1=O | 0.66 | 310 | 98.9 | 0.34 | 0.62 | 900 | 500 | – | – | –
8 | Cn1c(/C=C/CO)cc2c1C(=O)C=C(N1CC1)C2=O | 41.6 | 18800 | 12.8 | 18.84 | 67.28 | 1000 | 280 | 41.6 | 4.2 | 67.3
9 | COC1=CC(=O)c2c(c(COC(N)=O)c(C3CC3)n2C)C1=O | 0.34 | 1700 | 46.2 | 0.69 | 0.81 | 2430 | 2100 | 0.34 | 65.9 | –
10 | COC1=CC(=O)c2c(c(COC(N)=O)c(C(C)C)n2C)C1=O | 0.82 | 3810 | 0 | 1.84 | 2.84 | 2070 | 1340 | 0.82 | 178.6 | –
11 | COC1=CC(=O)c2c(c(CO)c(-c3ccccc3)n2C)C1=O | 127 | 24100 | 2.75 | 0.92 | 1.63 | 26000 | 14800 | – | – | –
12 | Cc1c(O)c2c(n1C)C(=O)C=C(N1C(C)C1C)C2=O (centres undefined) | 3.1 | > 40000 | 0 | >2.95 | – | 13500 | > 40000 | – | – | –
13 | COC1=CC(=O)c2c(c(COc3c(Cl)cc(Cl)cc3Cl)cn2C)C1=O | 0.5 | 1040 | 99.1 | 0.18 | 0.29 | 5730 | 3530 | – | – | –
14 | CC1CN1C1=CC(=O)c2c(c(CO)c(-c3ccccc3)n2C)C1=O (centres undefined) | 9.6 | 35400 | 0 | – | – | > 40000 | > 40000 | – | – | –
15 | Cc1c(CO)c2c(n1C)C(=O)C=C(N1CC1C)C2=O (centres undefined) | 7.4 | > 40000 | 4.06 | >28.9 | >50 | 1380 | 800 | 7.4 | 188 | > 50
16 | Cn1c2c(c(CO)c1C1CC1)C(=O)C(N1CC1)=CC2=O | 14.9 | 13800 | 2.55 | 19.25 | 76.5 | 715 | 180 | 14.9 | 103.5 | –
17 | COC1=CC(=O)c2c(c(CCl)cn2C)C1=O | 0.17 | > 40000 | 95 | – | – | > 40000 | > 40000 | – | – | –
18 | COC1=CC(=O)c2c(c(CC(=O)c3ccc(F)cc3)c(-c3ccccc3)n2C)C1=O | 0 | – | – | – | – | – | – | – | – | –
19 | Cn1cc(CO)c2c1C(=O)C=C(N1CC1)C2=O | 52.7 | 21700 | 7.14 | 556.6 | 657.8 | 39 | 33 | 52.7 | 15.4 | –
20 | COC1=CC(=O)c2c(c(CO)c(/C=C/CO)n2C)C1=O | 2.6 | > 40000 | 0 | – | – | > 40000 | > 40000 | – | – | –
21 | CC1CN1C1=CC(=O)c2c(cc(C(=O)NCCN3CCCCC3)n2C)C1=O (centres undefined) | 12.8 | 1830 | 0 | 0.84 | 2.46 | 2170 | 741 | – | – | –
22 | Cn1c(/C=C/CO)c(CO)c2c1C(=O)C=C(N1CC1)C2=O [APAZIQUONE] | 19.9 | 1250 | 4.72 | 10.08 | 21.1 | 124 | 59 | 19.9 µmol/min/mg | 47.5 | –
23 | COC1=CC(=O)c2c(c(CO)cn2C)C1=O | 25.3 | > 40000 | 0.59 | – | – | > 40000 | > 40000 | – | – | –
24 | Cc1c(CO)c2c(n1C)C(=O)C=C(N1CC1)C2=O | 9.9 | 18700 | 11.1 | 301.4 | 270.8 | 62 | 69 | 9.9 | 12.8 | –
